PP1 counter: blocks human PP1-alpha phosphatase, a PP5 counter-screen; 320,000 compounds, 0.9% hits; AID 2235; inhibition, % at 6.7 µM; purified PP1alpha, OMFP fluorescence; P62136;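 active = inhibition above the mean inhibition of all tested compounds plus 3 SD, computed separately for each screening campaign, cut at about 15% in these data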
PREPL inh: inhibitors of human prolyl oligopeptidase-like enzyme PREPL; AID 2751; recombinant PREPL, fluorescence polarization activity-based probe; 320,000 compounds, 0.68% hits; inhibition, % at 5.96 µM; Q4J6C6; in the data active = inhibition above about 43%;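 note: 0% = enzyme with DMSO and 100% = wells lacking enzyme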
UCH37 inh: human UCH37 deubiquitinating enzyme inhibition. purified proteasome/UCH37, Ub-AMC cleavage fluorescence. 330,000 compounds, 0.33% hits. inhibition, % (concentration not given with the values). Q9Y5K5;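 active = mean inhibition over replicate wells above about 20%, limit read from the data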;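 note: 0% = compound-free wells with enzyme and 100% = wells lacking proteasome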
Target sequence (Q9Y5K5 whole entry, looked up): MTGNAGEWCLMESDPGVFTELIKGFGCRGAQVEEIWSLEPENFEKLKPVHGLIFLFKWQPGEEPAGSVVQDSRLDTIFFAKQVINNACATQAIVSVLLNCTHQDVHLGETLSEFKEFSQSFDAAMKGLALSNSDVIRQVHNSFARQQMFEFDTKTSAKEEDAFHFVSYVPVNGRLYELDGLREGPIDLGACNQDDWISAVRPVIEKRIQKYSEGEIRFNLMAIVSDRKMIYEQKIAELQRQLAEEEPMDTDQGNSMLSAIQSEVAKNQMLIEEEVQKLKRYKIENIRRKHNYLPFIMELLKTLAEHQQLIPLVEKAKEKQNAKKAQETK
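Test system – human UCH37 enzyme supplied as purified proteasome complex · Incubation – 30 min preincubation with enzyme, 25 min cleavage at room temperature · Detection – AMC fluorescence from Ub-AMC cleavage, excitation 355 nm, emission 460 nm · Benchmarks – no-proteasome wells (full inhibition) and compound-free wells (no inhibition)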
UBC13 polyUb: human UBC13 polyubiquitination inhibition | P61088 | UBC13 polyubiquitin chain formation, TR-FRET | inhibition, % at 20 µM | 330,000 compounds, 0.47% hits; in the data active = inhibition above about 45%, passing the limit was not always enough
Target sequence (P61088 whole entry, looked up): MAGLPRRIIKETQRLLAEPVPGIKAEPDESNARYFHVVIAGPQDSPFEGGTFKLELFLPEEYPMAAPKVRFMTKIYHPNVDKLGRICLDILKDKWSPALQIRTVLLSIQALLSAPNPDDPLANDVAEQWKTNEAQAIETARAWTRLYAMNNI
Fh CTSL1 inh: blocks F. hepatica cathepsin L1 in PFM18AAP counter-screen. recombinant F. hepatica cathepsin L1, Z-Leu-Arg-MCA fluorescence. inhibition, % at 5.96 µM. 300,000 compounds, 0.49% hits. AID 1906;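 active = inhibition above the mean of all tested compounds plus 3 SD, set per screening campaign, cut at about 17% in these data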;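 note: 0% = plate median of test compound wells and 100% = 1 µM Z-Phe-Ala-diazomethylketone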
PP5 primary: PP5 (human) phosphatase inhibition; purified PP5c, OMFP substrate fluorescence; inhibition, % at 6.7 µM; 320,000 compounds, 0.18% hits; AID 1987;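 active = inhibition above the campaign's mean inhibition across all tested compounds plus 3 SD, cut at about 9.5% in these data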;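 note: 0% = DMSO only and 100% = 100 µM cantharidin control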
PP5 conf: PP5 (human) inhibition, confirmation; shares compounds with PP5 primary; inhibition, % at 6.7 µM; 460 compounds, 22% hits; Purified PP5, fluorogenic phosphatase substrate, fluorescence; in the data active = inhibition above about 9.5%
PP1 inh counter: counter-screen for PP5 inhibitors: human PP1 phosphatase inhibition | shares compounds with PP5 primary | PP1 enzyme, fluorescent phosphatase substrate | inhibition, % at 6.7 µM | 460 compounds, 4% hits; in the data active = inhibition above about 16%
Starred values were filed as active, the others as inactive; i = inactive; . = no result shown. A selection: hits, their analogues and other compounds. The true share with any hit is near 2.3%.

SMILES	PP1 counter	PREPL inh	UCH37 inh	UBC13 polyUb	Fh CTSL1 inh	PP5 primary	PP5 conf	PP1 inh counter
CC1CCN(CCCNC(=O)c2cc3c(s2)-c2ccccc2OC3)CC1	2	37	i	35	2	3	.	.
O=C(CC12CC3CC(CC(C3)C1)C2)NN=Cc1ccc([N+](=O)[O-])o1	.	.	7	.	.	.	.	.
COC(=O)c1ccc(NC(=O)C2C3C=CC(O3)C2C(=O)O)cc1 (stereo not given)	8	-3	1	0	1	21*	5	6
CC(=NO)C(C)(C)Nc1ccc(F)cc1	.	.	4	.	.	.	.	.
CCc1ccc(NC(=O)CN(CC(=O)Nc2ccc(CC)cc2)CC(C)O)cc1 (stereo not given)	6	-59	6	16	-3	11*	8	5
COc1ccc(Cl)cc1N(CC(=O)NN=Cc1ccc(OC(C)C)cc1)S(=O)(=O)c1ccc(C)c([N+](=O)[O-])c1	.	.	3	.	.	.	.	.
COc1cc(C=Nn2cnnc2)ccc1OC(=O)c1ccncc1	.	.	3	.	.	.	.	.
O=C(Nc1ccc(C2CCCCC2)cc1)C1CCN(c2ncccn2)CC1	-3	7	3	-6	0	10*	-4	-3
Clc1cccc(OCCCCCN2CCOCC2)c1	-1	7	3	4	-2	10*	-5	-5
CC(=O)Nc1ccc(C=NNS(=O)(=O)c2cc(C)ccc2C)cc1	.	.	5	.	.	.	.	.
COc1ccc(NC(=O)CON=CC(=O)Nc2ccccc2C)c([N+](=O)[O-])c1	.	.	1	.	.	.	.	.
O=C(CCN1CCN(CCO)CC1)Nc1ccc(OCc2ccccc2)cc1	-5	26	2	-1	0	10*	-2	-3
O=C1c2ccccc2C(=O)C1(O)O	5	15	.	-52	.	16*	5	14
O=C1CC(N2CCN(c3ccc(Cl)cc3)CC2)C(=O)N1c1ccccc1 (stereo not given)	0	7	2	4	-3	10*	-2	-3
Oc1cccc(C=NN(Cc2ccccc2)c2ccccc2)c1	.	.	8	.	.	.	.	.
O=C(NN=Cc1ccc(OC2CSC2)cc1)c1ccc(CN2CCOCC2)cc1	.	.	-3	.	.	.	.	.
Cc1ccc(NC(=O)C2C3C=CC(O3)C2C(=O)O)c(C)c1 (stereo not given)	3	-5	.	2	-4	18*	0	12
Cc1c(C#N)c(O)n(C)c(=O)c1N=Nc1ccc(S(N)(=O)=O)cc1	.	.	4	.	.	.	.	.
Cc1cccc(NC(=O)C2CCN(S(C)(=O)=O)CC2)c1C	-1	0	.	0	2	11*	-8	-6
NC(=O)c1ccc(C(F)(F)F)n(Cc2c(Cl)cccc2Cl)c1=O	-2	-4	-2	2	3	12*	6	8
CCc1ccc2c(c1)C(=NOC)C(=O)N2	.	.	6	.	.	.	.	.
O=C(Nc1cc(C(F)(F)F)cc(C(F)(F)F)c1)c1ccc(Cn2cc(C(F)(F)F)ccc2=O)cc1	3	1	0	-15	0	11*	11*	1
COC(=O)c1[nH]c2cccc(OC)c2c1NC(=O)CN1CCN(c2cccc(OC)c2)C(C)C1 (stereo not given)	-4	11	-12	9	-1	1	.	.
Cc1[nH]c2ccccc2c1C(C#N)(C#N)C1C(=O)c2ccccc2C1=O	7	23	-3	-178	3	21*	8	1
Cc1ccc(NC(=O)C2C3C=CC(O3)C2C(=O)O)cc1C (stereo not given)	2	6	.	-1	9	23*	4	23*
SMILES	PP1 counter	PREPL inh	UCH37 inh	UBC13 polyUb	Fh CTSL1 inh	PP5 primary	PP5 conf	PP1 inh counter
Cc1nnc(NC(=O)C2C3C=CC(O3)C2C(=O)O)s1 (stereo not given)	1	-3	.	9	-4	16*	16*	13
COc1ccc(Cl)cc1Nc1nc(NCCO)nc(N2CCCC2)n1	-2	12	1	8	5	3	.	.
Cc1nc2c(ncn2-c2ccccc2)c(=O)n1NC(=O)CN1CCCCC1	2	8	5	-6	5	13*	-5	-4
Cc1ccc(S(=O)(=O)/N=C2\C=C(Nc3cccc(C(=O)O)c3)C(=O)c3ccccc32)c(C)c1	6	28	.	-154	46*	9.8*	36*	9
CCOc1ccccc1NC(=O)CCS(=O)(=O)c1ccc(OC)cc1	-1	7	0	4	0	2	.	.
CCS(=O)(=O)C1=NN2C(=N)/C(=C\c3ccc(OC(=O)c4ccco4)cc3)C(=O)N=C2S1	-5	33	13	-15	-2	0	.	.
COc1ccc(C=NN2CCN(C3c4ccccc4-c4ccccc43)CC2)cc1O	.	.	3	.	.	.	.	.
COc1ccc(C=NNC(=O)c2ccc3c(c2)OCCO3)cc1[N+](=O)[O-]	.	.	5	.	.	.	.	.
COc1ccccc1NC(=O)C1C2C=CC(O2)C1C(=O)O (stereo not given)	3	0	.	9	1	15*	3	7
Cc1ncsc1CCOC(=O)c1ccc(Cl)cc1	0	-8	2	4	1	1	.	.
O=C(O)CCC(=O)c1c[nH]c2ccccc12	-2	25	5	-3	-8	12*	-6	-2
Cn1c(=O)[nH]c(=O)c2c1nc(SCCC(=O)O)n2Cc1cccc(Br)c1	1	-3	.	-4	0	0	.	.
CCOc1ccc(NC(=O)COC(=O)CCCc2c[nH]c3ccccc23)cc1	3	25	4	11	-19	9.8*	1	3
Cc1cccc(NC(=O)C2C3C=CC(O3)C2C(=O)O)c1C (stereo not given)	2	6	.	-5	2	10*	0	4
Cc1ccc(S(=O)(=O)N2CCN(c3ccc4nnc(-c5ccccc5)n4n3)CC2)cc1	.	.	2	.	.	.	.	.
O=C(Nc1ccc(O)cc1)C1CCCO1 (stereo not given)	-4	1	0	-1	-2	11*	-2	-4
Nc1ccc(C(=O)NN=Cc2cn(Cc3cccc(F)c3)c3ccccc23)cc1	.	.	-7	.	.	.	.	.
Cc1cccc(NC(=O)C2C3C=CC(O3)C2C(=O)O)c1 (stereo not given)	-1	-4	.	1	2	9.8*	-1	4
C=CCC1(C=NO)CCOC(C)(C)C1 (stereo not given)	.	.	6	.	.	.	.	.
COc1ccc(C(=O)NC2CCN(CC(=O)NCc3cccc(OC)c3)CC2)cc1	-1	-6	1	-1	-3	12*	-3	-6
O=[N+]([O-])c1cccc(C=NNc2nc(NCc3ccccc3)nc(N3CCOCC3)n2)c1	.	.	3	.	.	.	.	.
NS(=O)(=O)c1ccc2c(c1)C(=NO)c1cc(S(N)(=O)=O)ccc1-2	1	-8	-10	-13	-3	3	.	.
Cn1c(=O)c2c(nc(NN=Cc3cccs3)n2Cc2ccccc2)n(C)c1=O	.	.	-3	.	.	.	.	.
